These results are taken from ChEMBL document CHEMBL1828575, “Design, synthesis and antiproliferative activities of biarylolefins based on polyhydroxylated and carbohydrate scaffolds” (Eur J Med Chem, 2011).

Each structure is given as a SMILES string. The source made the active and inactive calls. No cut-off for these calls is given here.

System in the first assay: not listed separately
Description: Cytotoxicity against human NCI60 cells assessed as cellular growth at 10 uM after 48 hrs by SRB assay relative to untreated control. The assay is classed as functional. The gist of the method:
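NCI-60 panel lines grown in RPMI 1640 with 5% FBS and 2 mM L-glutamine. Plated at 5000–40,000 cells/well and preincubated 24 h at 37 °C, 5% CO₂, with time-zero plates fixed in TCA. Compounds, dissolved in DMSO and diluted in medium, were applied for 48 h. Cells were TCA-fixed (10% final for adherent, 16% for suspension) and stained with 0.4% SRB in 1% acetic acid. Dye was solubilised in 10 mM Tris base and read at 515 nm; growth was expressed as a percentage of untreated control.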
On to `COc1cc(/C(=C2\O[C@@H]([C@H]3COC(C)(C)O3)[C@H]3OC(C)(C)O[C@@H]23)c2cccc(N)c2)cc(OC)c1OC`, for which the Activity stood at 102%.

On to `COc1cc(/C(=C2\O[C@@H]([C@H]3COC(C)(C)O3)[C@H]3OC(C)(C)O[C@@H]23)c2ccc3c(c2)OCO3)cc(OC)c1OC`, for which the Activity is 61%.

Turning to `COc1cc(/C(=C2\O[C@@H]([C@H](O)CO)[C@H]3OC(C)(C)O[C@@H]23)c2ccc3c(c2)OCO3)cc(OC)c1OC`, the Activity was found to be 106%.

On to `COc1cc(/C(=C2\O[C@@H]([C@H](O)CO)[C@H]3OC(C)(C)O[C@@H]23)c2cccc(N)c2)cc(OC)c1OC`, for which the Activity was found to be 103%.

Take `COc1cc(/C(=C2\O[C@@H]([C@H](O)CO)[C@H]3OC(C)(C)O[C@@H]23)c2ccc3ccccc3c2)cc(OC)c1OC`: the Activity came out at 96%.

In the case of `COc1ccc(/C(=C2/O[C@@H]([C@H](O)CO)[C@H]3OC(C)(C)O[C@@H]23)c2cc(OC)c(OC)c(OC)c2)cc1O`, the Activity came out at 79%.

For the molecule `COc1cc(C(=C2O[C@@H]([C@H]3COC(C)(C)O3)[C@H]3OC(C)(C)O[C@@H]23)c2cc(OC)c(OC)c(OC)c2)cc(OC)c1OC`, the Activity turned out to be 105%.

With `COc1cc(C(=C2O[C@@H]([C@H](O)CO)[C@H]3OC(C)(C)O[C@@H]23)c2cc(OC)c(OC)c(OC)c2)cc(OC)c1OC`, the Activity came to 103%.

The species named for a further assay is Ovis aries. Description: Inhibition of sheep brain tubulin polymerization at 10 uM. A digest of the protocol:
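Microtubule protein from sheep brain, purified by two assembly/disassembly cycles (37 °C/0 °C), in 100 mM MES pH 6.6, 1 mM EGTA, 0.5 mM MgCl₂. Compounds in DMSO were tested at a single concentration, with incubation at 37 °C for 10 min and then 0 °C for 5 min before measuring assembly rate, following a modified Guénard protocol.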
Regarding `COc1cc([C@@H]2c3cc4c(cc3C[C@H]3COC(=O)[C@@H]32)OCO4)cc(OC)c1OC`, the “tubulin polymerization inhibition call (active/not active)” value was “Active”.

With `COc1cc(/C(=C2\O[C@@H]([C@H](O)CO)[C@H]3OC(C)(C)O[C@@H]23)c2cccc(N)c2)cc(OC)c1OC`, the “tubulin polymerization inhibition call (active/not active)” value was “inactive”.

In the case of `COc1ccc(C(=C(COC(C)=O)COC(C)=O)c2cc(OC)c(OC)c(OC)c2)cc1O[Si](C)(C)C(C)(C)C`, the “tubulin polymerization inhibition call (active/not active)” value is “inactive”.

For `COc1cc(C(=C(CO)CO)c2ccc3c(c2)OCO3)cc(OC)c1OC`, the “tubulin polymerization inhibition call (active/not active)” value was “inactive”.
